IDH1 mut inh: inhibitors of human IDH1 R132H | O75874 | IDH1 R132H reductase, diaphorase/resazurin fluorescence, 60 min | inhibition, % at 10 µM | 70,000 compounds, 0.18% hits | AID 624101; in the data active = inhibition above about 34%; inconclusive = no clear call, values can overlap the other calls; inactive = below about 11%;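 note: 0% = DMSO and 100% = no enzyme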
Target sequence (O75874 whole entry R132H): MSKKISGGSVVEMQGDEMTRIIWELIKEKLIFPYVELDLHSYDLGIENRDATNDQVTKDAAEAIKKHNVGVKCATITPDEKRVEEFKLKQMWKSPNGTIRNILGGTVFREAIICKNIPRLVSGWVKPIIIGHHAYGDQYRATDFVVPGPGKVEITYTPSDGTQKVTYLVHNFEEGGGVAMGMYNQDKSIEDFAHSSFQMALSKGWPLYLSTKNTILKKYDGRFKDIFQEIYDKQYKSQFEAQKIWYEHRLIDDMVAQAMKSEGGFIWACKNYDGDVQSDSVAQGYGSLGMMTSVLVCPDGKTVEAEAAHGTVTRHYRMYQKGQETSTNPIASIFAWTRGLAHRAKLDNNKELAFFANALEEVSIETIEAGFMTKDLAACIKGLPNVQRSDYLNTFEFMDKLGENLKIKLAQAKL
T cruzi growth-1: inhibitors of T. cruzi proliferation; T. cruzi beta-gal in NIH3T3, GalScreen luminescence, 90 h; inhibition, % at 8.34 µM; 77,000 compounds, 5.9% hits; AID 624255;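 active = mean inhibition above about 93%, with at least 55% of replicates each passing it, limit read from the data, passing the limit was not always enough; inconclusive = only one of those two conditions holds; inactive = neither condition holds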
GASC1 inh: inhibitors of human demethylase GASC-1 KDM4C | Q9H3R0 | GST-KDM4C 2-372, H3K9me3 peptide, LANCE TR-FRET | inhibition, % at 12.5 µM | 96,000 compounds, 0.15% hits | AID 720574;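 active = mean replicate inhibition above about 25%, with at least 55% of replicates also reaching it, limit read from the data, passing the limit was not always enough; inconclusive = only one of those two conditions met; inactive = neither condition met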
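Material: GST-tagged GASC-1 (JMJD2C) catalytic fragment, aa 2-372 / Quantity: enzyme final amount 10 nM / Medium: HEPES buffer, pH 7.5, plus ascorbate / Doses: one test concentration per compound / Incubation: 30 min reaction, 60 min detection, RT / Measured by: LANCE TR-FRET / Read-out: inhibition from TR-FRET ratio decrease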
T cruzi growth-2: blocks T. cruzi growth in NIH3T3 host cells; shares compounds with T cruzi growth-1; T. cruzi beta-gal in NIH3T3, GalScreen luminescence, 90 h; inhibition, % at 8.35 µM; 5,600 compounds, 72% hits;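 active = mean replicate inhibition above about 95% and at least 55% of replicates individually reaching it, limit read from the data; inconclusive = only one of the two criteria is met; inactive = neither criterion is met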
T cruzi growth-3: Trypanosoma cruzi proliferation inhibition | inhibition, % at 2.09 µM | shares compounds with T cruzi growth-1 | 5,600 compounds, 21% hits | T. cruzi beta-gal in NIH3T3, GalScreen luminescence, 90 h;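 active = mean inhibition above about 95%, with at least 55% of replicates also reaching it, limit read from the data; inconclusive = meets just one of the two conditions; inactive = meets neither condition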;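 note: plate controls were neutral control median for no effect and positive control median for full effect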
3T3 cytotox: kills mouse NIH/3T3 fibroblasts; 5,600 compounds, 14% hits; cytotoxicity (signal decrease), % at 8.35 µM; NIH/3T3 viability, CellTiter-Glo ATP luminescence, 90 h; shares compounds with T cruzi growth-1; AID 651742;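 active = mean signal decrease across replicates above about 35% based on untreated-well scatter, with enough replicates individually passing, limit read from the data; inconclusive = no rule stated though some were filed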;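 note: 0% = median of neutral control wells and 100% = median of positive control wells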
NIH3T3 tox 2: NIH/3T3 (mouse) viability loss; shares compounds with T cruzi growth-1; NIH/3T3 viability, CellTiter-Glo ATP luminescence, 90 h; inhibition, % at 24.9 µM; 5,600 compounds, 56% hits; AID 651744;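 active = mean loss of cell viability signal at or above a set limit, and enough replicates individually reaching it; inconclusive = meets only the mean limit or only the replicate share; inactive = meets neither condition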;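 note: 0% = median of neutral control wells and 100% = median of positive control wells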
Active calls of the source: *; ? = inconclusive; nt = no result given. The sample as a whole holds a higher share of hits than the screen did.

SMILES	IDH1 mut inh	T cruzi growth-1	GASC1 inh	others
COc1ccc(NC(=O)N2CCCCN3[C@@H](CO)[C@H](c4ccc(-c5ccccc5F)cc4)[C@@H]3C2)cc1	nt	78.4	-0.6
CCCC#Cc1ccc2c(c1)O[C@@H](CN(C)C(=O)C1CCC1)[C@H](C)CN([C@H](C)CO)S2(=O)=O	-1.0	86.6	0.3
N#C[C@H]1N[C@@H](CO)[C@H]1c1ccc(C2=CCCC2)cc1	nt	46.5	-2.5
CN(C)CC(=O)N1CCCCN2[C@H](CO)[C@@H](c3ccc(-c4cncnc4)cc3)[C@H]2C1	nt	-17.8	1.6
COc1ccc2c3c(n(C)c2c1)[C@H](CO)N(Cc1cccc(F)c1)CC31CCN(C(=O)Cc2ccccc2)CC1	nt	nt	-0.7
COc1ccccc1-c1ccc([C@H]2[C@@H](CO)N3CCCCN(C(=O)CN4CCOCC4)C[C@@H]23)cc1	nt	?	0.5	T cruzi growth-2=76.5;T cruzi growth-3=71.3;3T3 cytotox=27.3;NIH3T3 tox 2=64.8*
O=C(CSc1nnc(-c2ccco2)o1)Nc1cccc(Cl)c1	0.0	nt	nt
O=C(Nc1cc(F)ccc1F)N1CCCCN2[C@H](CO)[C@@H](c3ccc(-c4ccncc4)cc3)[C@@H]2C1	nt	88.1	-0.4
COc1ccc(S(=O)(=O)N(C)C[C@H]2OCCCC[C@@H](C)Oc3ccc(NC(=O)Nc4ccc(F)cc4)cc3C(=O)N([C@@H](C)CO)C[C@H]2C)cc1	nt	104.0	-0.3
C[C@@H]1CN([C@@H](C)CO)S(=O)(=O)c2ccc(-c3ccncc3)cc2O[C@H]1CN(C)C(=O)c1cccc(F)c1	-2.3	110.6*	-1.5	T cruzi growth-2=96.4*;T cruzi growth-3=87.0;3T3 cytotox=9.5;NIH3T3 tox 2=24.6*
CC(C)(C)NS(=O)(=O)c1ccc(OCC(=O)Nc2ccc(F)c(Cl)c2)cc1	0.1	nt	nt
COc1ccc(NC(=O)N(C)C[C@@H]2OCCCC[C@H](C)Oc3ccc(NC(=O)Nc4ccc(C(F)(F)F)cc4)cc3C(=O)N([C@@H](C)CO)C[C@H]2C)cc1	0.1	97.3*	-1.5	T cruzi growth-2=110.8*;T cruzi growth-3=?;3T3 cytotox=-20.8;NIH3T3 tox 2=?
CCCC#Cc1ccc([C@H]2[C@@H](CO)N(C(=O)C3CCC3)[C@H]2C#N)cc1	nt	nt	-2.4
C[C@H](CO)N1C[C@H](C)[C@H](CN(C)Cc2cccnc2)Oc2ncc(C#Cc3ccccn3)cc2C1=O	-1.4	6.4	-0.2
C[C@H](CO)N1C[C@H](C)[C@@H](CN(C)C)Oc2cc(C#CC3CCCC3)ccc2S1(=O)=O	-1.9	-1.3	-1.0
Cc1noc(C)c1NC(=O)Nc1ccc2c(c1)C(=O)N(C)[C@H]1CC[C@H](CC(=O)N[C@H]3CCN(Cc4ccccc4)C3)O[C@H]1CO2	nt	106.0*	-0.2	T cruzi growth-2=-19.5;T cruzi growth-3=-17.9;3T3 cytotox=6.3;NIH3T3 tox 2=2.1
CCCNC(=O)N1[C@H](CO)[C@H](c2ccc(C3=CCCCC3)cc2)[C@@H]1C#N	-0.1	56.4	1.8
O=C(O)c1ccc(/C=N/NC(=O)c2cccc(C(=O)NO)c2)cc1	0.3	nt	nt
CO[C@H]1CN(C)C(=O)c2ccc(NS(=O)(=O)c3ccc(Cl)cc3)cc2OC[C@@H](C)N(C(=O)NC(C)C)C[C@H]1C	0.3	-13.1	-0.1
Cc1ccccc1-n1c(SCC(N)=O)nc2ccccc2c1=O	-0.5	nt	nt
C[C@@H]1CN([C@H](C)CO)C(=O)c2cc(NC(=O)Nc3cccc4ccccc34)ccc2O[C@@H]1CN(C)Cc1ccc(Oc2ccccc2)cc1	0.1	116.6*	1.7	T cruzi growth-2=101.3*;T cruzi growth-3=47.9;3T3 cytotox=40.8*;NIH3T3 tox 2=?
CC(C)C#Cc1ccc([C@@H]2[C@H](CO)N3CCCCN(C(=O)NC(C)C)C[C@@H]23)cc1	nt	103.2*	1.0	T cruzi growth-2=101.3*;T cruzi growth-3=89.3;3T3 cytotox=11.9;NIH3T3 tox 2=84.7*
CCC(=O)N1CC[C@@H]2[C@H]1c1cc(C#Cc3cccc(F)c3)ccc1N(C)[C@H]2CO	nt	100.6	0.0
Cc1ccccc1-n1nnnc1SCC(=O)Nc1cccc(Cl)c1Cl	-0.2	nt	nt
CCNC(=O)c1c(NC(=O)COc2ccc(Cl)cc2Cl)sc2c1CCCC2	0.1	nt	nt
N#C[C@@H]1[C@@H](c2ccc(C#Cc3ccccc3F)cc2)[C@H](CO)N1C(=O)C1CCC1	nt	92.5	0.6

Screening results from PubChem BioAssay.
